According to ChEMBL document CHEMBL1154060, “Synthesis and structure-activity relationship of Huprine derivatives as human acetylcholinesterase inhibitors” (Bioorg Med Chem, 2009):

Assays:
Cholinesterase [1] = target: T1, Cholinesterase (Homo sapiens, UniProt P06276); assay: Inhibition of human recombinant BuChE assessed as enzyme activity reversion at 100 uM by Ellman's assay
Acetylcholinesterase = Acetylcholinesterase (Homo sapiens, UniProt P22303); assay: Inhibition of human recombinant AChE […] by Ellman's assay
Chain of Acetylcholinesterase (P22303 whole entry): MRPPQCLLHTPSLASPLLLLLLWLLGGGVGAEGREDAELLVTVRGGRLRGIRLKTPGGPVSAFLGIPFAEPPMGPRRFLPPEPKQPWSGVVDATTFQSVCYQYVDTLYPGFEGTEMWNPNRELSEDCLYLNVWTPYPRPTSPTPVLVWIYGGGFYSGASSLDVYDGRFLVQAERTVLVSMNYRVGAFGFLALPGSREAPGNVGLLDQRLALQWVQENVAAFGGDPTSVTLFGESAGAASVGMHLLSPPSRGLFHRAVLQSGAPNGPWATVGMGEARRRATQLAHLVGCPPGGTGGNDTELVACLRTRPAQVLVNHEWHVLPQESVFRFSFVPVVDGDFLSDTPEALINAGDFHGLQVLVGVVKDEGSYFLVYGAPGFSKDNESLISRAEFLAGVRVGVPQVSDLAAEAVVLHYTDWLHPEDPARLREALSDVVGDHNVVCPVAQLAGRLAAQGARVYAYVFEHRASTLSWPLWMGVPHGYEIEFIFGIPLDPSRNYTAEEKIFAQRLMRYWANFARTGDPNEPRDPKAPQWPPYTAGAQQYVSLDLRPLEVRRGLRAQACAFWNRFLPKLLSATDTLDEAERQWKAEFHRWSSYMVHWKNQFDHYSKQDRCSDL

Cholinesterase [2] = target: T1, Cholinesterase; assay: Inhibition of human recombinant BuChE by Ellman's assay
In short: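 Ellman assay at 25 °C with 125 pM recombinant human enzyme: AChE with acetylthiocholine iodide, BuChE with butyrylthiocholine, substrate at 0.53 mM. Buffer was 0.1 M phosphate pH 7.4 with 15 mM NaCl, NaN3, BSA and DTNB. Inhibitor was preincubated with enzyme for at least 30 min. Rate read at 414 nm for 20 min against an inhibitor-free 100% control. Generally at least triplicate; IC50 by nonlinear regression.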

Homo sapiens = species: Homo sapiens; assay: Selectivity ratio of IC50 for human recombinant BuChE to IC50 for human recombinant AChE
Cholinesterase [3] = target: T1, Cholinesterase; assay: Inhibition of human recombinant BuChE assessed as enzyme activity reversion at 10 uM by Ellman's assay

T1 sequence (P06276 whole entry): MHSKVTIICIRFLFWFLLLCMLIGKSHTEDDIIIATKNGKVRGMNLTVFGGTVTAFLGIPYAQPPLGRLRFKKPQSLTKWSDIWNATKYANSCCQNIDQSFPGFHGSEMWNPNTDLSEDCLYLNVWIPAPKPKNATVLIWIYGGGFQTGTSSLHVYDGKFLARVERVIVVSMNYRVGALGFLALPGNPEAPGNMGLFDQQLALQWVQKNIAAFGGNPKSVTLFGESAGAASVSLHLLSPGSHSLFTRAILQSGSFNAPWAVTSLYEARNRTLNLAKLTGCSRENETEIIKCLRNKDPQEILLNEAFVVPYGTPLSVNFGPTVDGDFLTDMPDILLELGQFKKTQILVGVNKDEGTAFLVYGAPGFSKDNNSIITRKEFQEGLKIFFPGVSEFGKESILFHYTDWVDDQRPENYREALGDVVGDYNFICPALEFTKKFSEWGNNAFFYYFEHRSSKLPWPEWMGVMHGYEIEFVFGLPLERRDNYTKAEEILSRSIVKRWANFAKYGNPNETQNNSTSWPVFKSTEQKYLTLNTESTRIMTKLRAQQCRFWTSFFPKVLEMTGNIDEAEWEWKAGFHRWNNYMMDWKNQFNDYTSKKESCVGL

SMILES	IC50 (Acetylcholinesterase)	further results
C#CCCCCCCN1CCc2cc(OC)c(OC)cc2C1c1ccc([N+](=O)[O-])cc1 (centres undefined)	2.92 µM	inhibition (Cholinesterase [1]): < 1%
C#CCCCCCCN1CCc2cc(OC)c(OC)cc2C1c1cccc([N+](=O)[O-])c1 (centres undefined)	8.08 µM	inhibition (Cholinesterase [1]): < 1%
CSc1n[nH]c2nc3c(c(N)c12)C1CC(C)=CC(C3)C1 (racemic)	50 µM	–
CC1=CC2Cc3nc4cc(Cl)ccc4c(Cl)c3C(C1)C2 (racemic)	22.4 µM	–
CCC1=CC2Cc3nc4cc(Cl)ccc4c(Cl)c3C(C1)C2 (racemic)	19.2 µM	–
CCC1=CC2Cc3nc4cc(OC)c(OC)cc4c(N)c3C(C1)C2 (racemic)	5.1 µM	–
CCC1=CC2Cc3nc4cc(Cl)ccc4c(NCCO)c3C(C1)C2 (racemic)	0.00675 µM	IC50 (Cholinesterase [2]): 3.64 µM; Ratio IC50 (Homo sapiens): 540
CCCSc1nc2nc3c(c(N)c2s1)C1CC(C)=CC(C3)C1 (racemic)	7.69 µM	–
COc1cc2nc3c(c(N)c2cc1OC)C1CC(C)=CC(C3)C1 (racemic)	11.7 µM	–
CC1=CC2Cc3nc4oc(C)c(C)c4c(N)c3C(C1)C2 (racemic)	4.78 µM	–
CC1=CC2Cc3nc4oc(C5CC5)nc4c(N)c3C(C1)C2 (racemic)	50 µM	–
CC1=CC2Cc3nc4[nH]ncc4c(N)c3C(C1)C2 (racemic)	50 µM	–
CC1=CC2Cc3nc4cc(Cl)ccc4c(NCCN=[N+]=[N-])c3C(C1)C2 (racemic)	0.00869 µM	IC50 (Cholinesterase [2]): 2.35 µM; Ratio IC50 (Homo sapiens): 270
CCC1=CC2Cc3nc4cc(Cl)ccc4c(NCCN=[N+]=[N-])c3C(C1)C2 (racemic)	0.0137 µM	IC50 (Cholinesterase [2]): 0.824 µM; Ratio IC50 (Homo sapiens): 60
CC1=CC2Cc3nc4cc(Cl)ccc4c(O)c3C(C1)C2 (racemic)	14.7 µM	–
CC1=CC2Cc3nc4ncccc4c(N)c3C(C1)C2 (racemic)	0.81 µM	IC50 (Cholinesterase [2]): 0.342 µM; Ratio IC50 (Homo sapiens): 0.4
CCC1=CC2Cc3nc4cnccc4c(N)c3C(C1)C2 (racemic)	0.664 µM	–
COc1cc2c(cc1OC)C(c1cccc([N+](=O)[O-])c1)N(CCCCCCc1cn(CCNc3c4c(nc5cc(Cl)ccc35)CC3C=C(C)CC4C3)nn1)CC2 (racemic)	0.00395 µM	inhibition (Cholinesterase [3]): 6%; Ratio IC50 (Homo sapiens): > 10000
CC1=CC2Cc3nc4cc(Cl)ccc4c(NC(=O)CCl)c3C(C1)C2 (racemic)	2.51 µM	–
CC1=CC2Cc3nc4oc(C5CCC5)nc4c(N)c3C(C1)C2 (racemic)	27.1 µM	–
CCCSc1nc2nc3c(c(N)c2s1)C1CC(CC)=CC(C3)C1 (racemic)	7.27 µM	–
CC1=CC2Cc3nc4cc(Cl)ccc4c(NCCCl)c3C(C1)C2 (racemic)	0.0433 µM	–
CCC1=CC2Cc3nc4oc(C)c(C)c4c(N)c3C(C1)C2 (racemic)	6.45 µM	–
CC1=CC2Cc3nc4cc(Cl)ccc4c(NCCO)c3C(C1)C2 (racemic)	0.00966 µM	–
CCC1=CC2Cc3nc4oc(C5CC5)nc4c(N)c3C(C1)C2 (racemic)	50 µM	–
CCC1=CC2Cc3nc4ncccc4c(N)c3C(C1)C2 (racemic)	0.855 µM	–
CCC1=CC2Cc3nc4cc(Cl)ccc4c(N)c3[C@@H](C1)C2 [HUPRINE X]	0.0011 µM	–
